Counter-ions that a name gives are not always drawn. The source made the active and inactive calls. The calls are words filed in the database; no cut-off is given here.
Tests used:
A-375 [1] = experiment: Cell cycle arrest in human A375 cells assessed as accumulation at S phase at 1 uM by FACS analysis; type: functional
Method in brief: (§1)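 A375 cells were exposed to compound for 24 h, and cell cycle distribution was measured by FACS. The sub-G1 peak (labelled G0) was scored as the apoptotic cell percentage and compared with untreated control cells.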

[2] = Cytotoxicity against human Gurav cells after 48 hrs by SRB assay; type: functional
Method in brief: (§2)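 Sulforhodamine B assay estimating cell density from cellular protein content, run on human cancer lines of lung, breast, oral, colon, cervix, ovary and prostate origin, with GI50 values derived.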

A-375 [3] = experiment: Cell cycle arrest in human A375 cells assessed as accumulation at G0/G1 phase at 1 uM by FACS analysis; type: functional; method in brief: as §1
A-375 [4] = experiment: Induction of apoptosis in human A375 cells assessed as caspase 3 activation at 1 uM after 24 hrs by fluorimetry; type: functional, cell-based
Method in brief: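 Caspase-3 activity in treated A375 cells was measured by fluorimetry relative to untreated cells.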

A-375 [5] = experiment: Cell cycle arrest in human A375 cells assessed as accumulation at G2/M phase at 1 uM by FACS analysis; type: functional; method in brief: as §1
SiHa = experiment: Cytotoxicity against human SiHa cells after 48 hrs by SRB assay; type: functional; method in brief: as §2
A549 = experiment: Cytotoxicity against human A549 cells after 48 hrs by SRB assay; type: functional; conditions: A549, 48 h; method in brief: as §2
HOP-62 = experiment: Cytotoxicity against human HOP62 cells after 48 hrs by SRB assay; type: functional; conditions: HOP-62, 48 h; method in brief: as §2
MCF7 = experiment: Cytotoxicity against human MCF7 cells after 48 hrs by SRB assay; type: functional; conditions: MCF7, 48 h; method in brief: as §2
ZR-75-1 = experiment: Cytotoxicity against human ZR-75-1 cells after 48 hrs by SRB assay; type: functional; conditions: ZR-75-1, 48 h; method in brief: as §2
A-375 [6] = experiment: Antitumor activity against human A375 cells assessed as cell viability at 1 uM after 24 hrs by MTT assay; type: functional, cell-based
[7] = Cytotoxicity against human DWD cells after 48 hrs by SRB assay; type: functional; method in brief: as §2
A2780 = experiment: Cytotoxicity against human A2780 cells after 48 hrs by SRB assay; type: functional; conditions: A2780, 48 h; method in brief: as §2
A-375 [8] = experiment: Induction of apoptosis in human A375 cells assessed as cells in dub G1 phase at 1 uM after 24 hrs by FACS analysis; type: functional; method in brief: as §1
KB = experiment: Cytotoxicity against human KB cells after 48 hrs by SRB assay; type: functional; method in brief: as §2
COLO 205 = experiment: Cytotoxicity against human COLO205 cells after 48 hrs by SRB assay; type: functional; conditions: COLO 205, 48 h; method in brief: as §2
PC-3 = experiment: Cytotoxicity against human PC3 cells after 48 hrs by SRB assay; type: functional; conditions: PC-3, 48 h; method in brief: as §2
A-375 [9] = experiment: Induction of apoptosis in human A375 cells assessed as p53 protein expression at 1 uM after 24 hrs by Western blotting; type: functional, cell-based
Method in brief: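 A375 cells were treated for 24 h, and lysates were probed for p53 by western blot with a p53-specific antibody. Untreated cells served as control and β-actin as loading control.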

[10] = target: T1, Type II restriction enzyme BamHI (Bacillus amyloliquefaciens) (UniProt P23940); experiment: Inhibition of Bacillus amyloliquifaction Bam H1-mediated restriction digestion of pBR322 at 4 uM by RED 100 assay
T1 sequence (whole entry): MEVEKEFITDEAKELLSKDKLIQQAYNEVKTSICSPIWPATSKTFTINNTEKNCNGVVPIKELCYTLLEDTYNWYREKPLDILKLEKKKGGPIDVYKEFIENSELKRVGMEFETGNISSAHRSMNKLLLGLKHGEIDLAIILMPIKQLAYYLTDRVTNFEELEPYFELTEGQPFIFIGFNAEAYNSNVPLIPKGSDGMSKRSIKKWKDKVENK
Method in brief: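 Restriction enzyme digestion (RED 100) of vector DNA by BamHI after exposure to compound at 2, 4, 8, 16 and 32 micromolar, with controls of vector cut without compound and uncut vector DNA.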

COc1cc2c(cc1OCCCN1CCN(C(=O)c3ccccc3NCc3ccc4ccccc4c3)CC1)N=C[C@@H]1CCCN1C2=O
Activity (A-375 [1]): 6.32%
GI50 [2]: 170 nM
Activity (A-375 [3]): 83.66%
Activity (A-375 [4]): Active
Activity (A-375 [5]): 6.32%
GI50 (SiHa): 160 nM
GI50 (A549): 170 nM
GI50 (HOP-62): 1700 nM
GI50 (MCF7): 140 nM
GI50 (ZR-75-1): 150 nM
Activity (A-375 [6]): Active
GI50 [7]: 140 nM
GI50 (A2780): 170 nM
Activity (A-375 [8]): 5.486%
GI50 (KB): 150 nM
GI50 (COLO 205): 180 nM
GI50 (PC-3): 140 nM

COc1cc2c(cc1OCCCN1CCN(C(=O)c3ccccc3NCc3cc(OC)c(OC)c(OC)c3)CC1)N=C[C@@H]1CCCN1C2=O
GI50 [2]: 170 nM
GI50 (SiHa): 170 nM
GI50 (A549): 2000 nM
GI50 (HOP-62): 2100 nM
GI50 (MCF7): 140 nM
GI50 (ZR-75-1): 170 nM
GI50 [7]: 150 nM
GI50 (A2780): 180 nM
GI50 (KB): 150 nM
GI50 (COLO 205): 170 nM
GI50 (PC-3): 160 nM

COc1cccc2c1C(=O)c1c(O)c3c(c(O)c1C2=O)C[C@@](O)(C(=O)CO)C[C@@H]3O[C@H]1C[C@H](N)[C@H](O)[C@H](C)O1 [DOXORUBICIN HYDROCHLORIDE]
GI50 [2]: 170 nM
GI50 (SiHa): 170 nM
GI50 (HOP-62): 140 nM
GI50 (MCF7): 170 nM
GI50 [7]: 100 nM
GI50 (A2780): 160 nM
GI50 (KB): 170 nM
GI50 (COLO 205): 140 nM

COc1cc2c(cc1OCCCCCN1CCN(C(=O)c3ccccc3NCc3cc(OC)c(OC)c(OC)c3)CC1)N=C[C@@H]1CCCN1C2=O
GI50 [2]: 160 nM
GI50 (SiHa): 170 nM
GI50 (A549): 1900 nM
GI50 (HOP-62): 1900 nM
GI50 (MCF7): 140 nM
GI50 (ZR-75-1): 160 nM
GI50 [7]: 140 nM
GI50 (A2780): 160 nM
GI50 (KB): 140 nM
GI50 (COLO 205): 2200 nM
GI50 (PC-3): 140 nM

COc1cc2c(cc1OCCCCCN1CCN(C(=O)c3ccccc3NCc3ccc4ccccc4c3)CC1)N=C[C@@H]1CCCN1C2=O
Activity (A-375 [1]): 7.09%
Activity (A-375 [9]): Active
GI50 [2]: 140 nM
Activity (A-375 [3]): 91.94%
Activity (A-375 [4]): Active
Activity (A-375 [5]): 1.97%
GI50 (SiHa): 150 nM
GI50 (A549): 170 nM
GI50 (HOP-62): 1800 nM
GI50 (MCF7): 130 nM
GI50 (ZR-75-1): 150 nM
inhibition [10]: Active
Activity (A-375 [6]): Active
GI50 [7]: 130 nM
GI50 (A2780): 140 nM
Activity (A-375 [8]): 7.333%
GI50 (KB): 130 nM
GI50 (COLO 205): 150 nM
GI50 (PC-3): 140 nM

COc1cc2c(cc1OCCCN1CCN(C(=O)c3ccccc3NCc3ccncc3)CC1)N=C[C@@H]1CCCN1C2=O
GI50 [2]: 180 nM
GI50 (SiHa): 1800 nM
GI50 (A549): 2000 nM
GI50 (HOP-62): 2200 nM
GI50 (MCF7): 130 nM
GI50 (ZR-75-1): 180 nM
GI50 [7]: 170 nM
GI50 (A2780): 190 nM
GI50 (KB): 150 nM
GI50 (COLO 205): 190 nM
GI50 (PC-3): 1800 nM

COc1cc2c(cc1OCCCCCCN1CCN(C(=O)c3ccccc3NCc3cc(OC)c(OC)c(OC)c3)CC1)N=C[C@@H]1CCCN1C2=O
GI50 [2]: 170 nM
GI50 (SiHa): 1800 nM
GI50 (A549): 180 nM
GI50 (HOP-62): 1900 nM
GI50 (MCF7): 140 nM
GI50 (ZR-75-1): 180 nM
GI50 [7]: 150 nM
GI50 (A2780): 170 nM
GI50 (KB): 150 nM
GI50 (COLO 205): 160 nM
GI50 (PC-3): 160 nM

COc1cc2c(cc1OCCCCCN1CCN(C(=O)c3cc(Cl)ccc3NCc3ccc4ccccc4c3)CC1)N=C[C@@H]1CCCN1C2=O
GI50 [2]: 170 nM
GI50 (SiHa): 1800 nM
GI50 (A549): 2000 nM
GI50 (HOP-62): 2000 nM
GI50 (MCF7): 140 nM
GI50 (ZR-75-1): 180 nM
GI50 [7]: 170 nM
GI50 (A2780): 180 nM
GI50 (KB): 140 nM
GI50 (COLO 205): 29000 nM
GI50 (PC-3): 170 nM

O=C(c1ccccc1NCc1coc2ccccc2c1=O)N1CCNCC1
Activity (A-375 [1]): 18.53%
Activity (A-375 [3]): 68.39%
Activity (A-375 [5]): 15.45%
Activity (A-375 [6]): Active
Activity (A-375 [8]): 1.15%

COc1cc2c(cc1OCCCCCCN1CCN(C(=O)c3ccccc3NCc3ccncc3)CC1)N=C[C@@H]1CCCN1C2=O
GI50 [2]: 180 nM
GI50 (SiHa): 1900 nM
GI50 (A549): 2200 nM
GI50 (HOP-62): 25000 nM
GI50 (MCF7): 150 nM
GI50 (ZR-75-1): 2000 nM
GI50 [7]: 170 nM
GI50 (A2780): 190 nM
GI50 (KB): 150 nM
GI50 (COLO 205): 2600 nM
GI50 (PC-3): 1800 nM

O=C(c1ccccc1NCc1ccc2ccccc2c1)N1CCNCC1
Activity (A-375 [1]): 14.56%
Activity (A-375 [3]): 72.22%
Activity (A-375 [5]): 14.78%
Activity (A-375 [6]): Active
Activity (A-375 [8]): 1.233%

COc1cc2c(cc1OCCCCCN1CCN(C(=O)c3ccccc3NCc3ccncc3)CC1)N=C[C@@H]1CCCN1C2=O
GI50 [2]: 170 nM
GI50 (SiHa): 1800 nM
GI50 (A549): 2000 nM
GI50 (HOP-62): 2300 nM
GI50 (MCF7): 160 nM
GI50 (ZR-75-1): 2000 nM
GI50 [7]: 150 nM
GI50 (A2780): 170 nM
GI50 (KB): 150 nM
GI50 (COLO 205): 25000 nM
GI50 (PC-3): 170 nM

COc1cc2c(cc1OCCCCCN1CCN(C(=O)c3ccccc3NCc3coc4ccccc4c3=O)CC1)N=C[C@@H]1CCCN1C2=O
Activity (A-375 [1]): 13.34%
GI50 [2]: 170 nM
Activity (A-375 [3]): 81.9%
Activity (A-375 [4]): Active
Activity (A-375 [5]): 6.68%
GI50 (SiHa): 130 nM
GI50 (A549): 160 nM
GI50 (HOP-62): 1800 nM
GI50 (MCF7): 140 nM
GI50 (ZR-75-1): 160 nM
Activity (A-375 [6]): Active
GI50 [7]: 160 nM
GI50 (A2780): 180 nM
Activity (A-375 [8]): 3.483%
GI50 (KB): 150 nM
GI50 (COLO 205): 2400 nM
GI50 (PC-3): 140 nM

COc1cc2c(cc1O)N=C[C@@H]1CCCN1C2=O
Activity (A-375 [1]): 23.08%
GI50 [2]: 160 nM
Activity (A-375 [3]): 67.67%
Activity (A-375 [4]): Active
Activity (A-375 [5]): 12.19%
GI50 (SiHa): 170 nM
GI50 (A549): 160 nM
GI50 (HOP-62): 150 nM
GI50 (MCF7): 170 nM
Activity (A-375 [6]): Active
GI50 (A2780): 140 nM
Activity (A-375 [8]): 2.683%
GI50 (KB): 170 nM
GI50 (COLO 205): 110 nM
GI50 (PC-3): 200 nM

COc1cc2c(cc1OCCCCCN1CCN(C(=O)c3cc(Cl)ccc3NCc3coc4ccccc4c3=O)CC1)N=C[C@@H]1CCCN1C2=O
GI50 [2]: 170 nM
GI50 (SiHa): 160 nM
GI50 (A549): 170 nM
GI50 (HOP-62): 1800 nM
GI50 (MCF7): 150 nM
GI50 (ZR-75-1): 160 nM
GI50 [7]: 170 nM
GI50 (A2780): 180 nM
GI50 (KB): 160 nM
GI50 (COLO 205): 2300 nM
GI50 (PC-3): 160 nM

COc1cc2c(cc1OCCCCCCN1CCN(C(=O)c3ccccc3NCc3ccc4ccccc4c3)CC1)N=C[C@@H]1CCCN1C2=O
GI50 [2]: 170 nM
GI50 (SiHa): 150 nM
GI50 (A549): 170 nM
GI50 (HOP-62): 1900 nM
GI50 (MCF7): 140 nM
GI50 (ZR-75-1): 160 nM
GI50 [7]: 160 nM
GI50 (A2780): 190 nM
GI50 (KB): 150 nM
GI50 (COLO 205): 180 nM
GI50 (PC-3): 150 nM

From ChEMBL document CHEMBL1155482, “Synthesis, anticancer activity and apoptosis inducing ability of anthranilamide-PBD conjugates” (2010)
